The values below come from ChEMBL document CHEMBL1126117, “Synthesis and chemical characterization of N-substituted phenoxazines directed toward reversing vinca alkaloid resistance in multidrug-resistant cancer cells” (J Med Chem, 1992).

In test [1] the test system is KB. As to the kind of experiment: Increase in the accumulation of vincristine in multi-drug resistant KB8-5 (HeLa variant) cell line in vitro. The test is classed as functional, Homo sapiens. Further details: concentration or dose not given beside the values. The gist of the method:
(§1)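 Radiolabel accumulation. Cell monolayers (2×10^6 cells, attached overnight; KBChR-8-5 kept with 10 ng/mL colchicine) were washed and held 10 min in physiologic Tris buffer. They were then given serum-free RPMI-1640 in 25 mM Hepes, pH 7.4, with [3H]VCR (70.4 nM) or [3H]VLB (49.5 nM), ±modulator at 100 μM (<0.1% DMSO), for 2 h at room temperature. Cells were washed in ice-cold PBS, trypsinized and scintillation-counted, with cell number counted per dish. Percent control = uptake with/without modulator ×100. Mean of two experiments, each done in triplicate.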

Test [2] deals with KB. Put plainly: Increase in the accumulation of vinblastine in multi-drug resistant KB8-5 (HeLa variant) cell line in vitro. Details: concentration or dose not given beside the values. The class given is functional, Homo sapiens. The method in brief:
as §1

Test [3] deals with GC3/Cl. As to the kind of experiment: Concentration required to produce 50% reduction in clonogenic survival of GC3/Cl cell line. The class given is functional, cell-based. Particulars: Homo sapiens. The method in brief: (§2)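 Clonogenic survival. KBChR-8-5 cells were plated in triplicate at 1000/well and GC3 cells at 3000/well. After 24 h the medium was replaced with fresh medium holding modulator at 1-100 μM (final 0.1% DMSO). Cells were kept 7 days at 37 °C, then stained with crystal violet and the colonies counted. The 50% and 10% colony-reduction concentrations were read from concentration-survival curves versus controls.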

Test [4] relates to GC3/Cl. Put plainly: Increase in the accumulation of vinblastine in multi-drug resistant GC3/Cl (human adenocarcinoma) cell line in vitro. The class given is functional. Further details: concentration or dose not given beside the values.
Test [5] relates to KB. Put plainly: Concentration required to produce 50% reduction in clonogenic survival of KB8-5 cell line. The class given is functional, cell-based. Particulars: Homo sapiens. The method in brief: as §2
Test [6] deals with KB. As to the kind of experiment: Percent control was evaluated by measuring the ability to increase the vinca alkaloid, vinblastine(VLB) in KB8-5 cell line. The class given is functional, Homo sapiens. The gist of the method:
as §1

For test [7], the system named is KB. As to the kind of experiment: Percent control was evaluated by measuring the ability to increase the vinca alkaloid, vincristine(VCR) in KB8-5 cell line. The class given is functional, Homo sapiens. The method in brief: as §1
For test [8], the system named is GC3/Cl. Put plainly: Increase in the accumulation of vincristine in multi-drug resistant GC3/Cl (human adenocarcinoma) cell line in vitro. The test is classed as functional.
Test [9] deals with GC3/Cl. Put plainly: Concentration required to produce 10% reduction in clonogenic survival of GC3/Cl cell line. The class given is functional, cell-based. Particulars: Homo sapiens. The method in brief: as §2
Test [10] relates to GC3/Cl. Put plainly: Inhibitory concentration was evaluated by measuring the potentiation of VCR cytotoxicity in GC3/Cl cell line. The test is classed as functional, cell-based. Particulars: Homo sapiens. The gist of the method:
(§3)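 Colony-formation assay. Cells were given graded VCR or VLB continuously for 7 days at 37 °C, with or without modulator at the concentration that alone reduced colony formation by 10%. Colonies were then stained with crystal violet and counted. Vinca IC50 values were derived with and without modulator, and the result was expressed as fold potentiation.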

Test [11] deals with GC3/Cl. Put plainly: Inhibitory concentration was evaluated by measuring the potentiation of VLB cytotoxicity in GC3/Cl cell line. Particulars: Homo sapiens. The class given is functional, cell-based. The gist of the method:
as §3

In test [12] the test system is KB. Put plainly: Inhibitory concentration was evaluated by measuring the potentiation of VCR cytotoxicity in KB8-5 cell line. Particulars: Homo sapiens. The class given is functional, cell-based. The gist of the method: as §3
Test [13] concerns KB. Put plainly: Inhibitory concentration was evaluated by measuring the potentiation of VLB cytotoxicity in KB8-5 cell line. The class given is functional, cell-based. Particulars: Homo sapiens. The gist of the method: as §3
Test [14] relates to KB. Put plainly: Concentration required to produce 10% reduction in clonogenic survival of KB8-5 cell line. Particulars: Homo sapiens. The test is classed as functional. The method in brief: as §2

Consider `O=C(CN1CCOCC1)N1c2ccccc2Oc2ccccc21`, for which the Control with KB [1] amounted to 290%; in the test with KB [2] it was 674%.

Regarding `c1ccc2c(c1)Oc1ccccc1N2CCCCN1CCCCC1`, the figures for the IC50 in the test with GC3/Cl [3] and in the test with KB [5] were 7 µM and under 7 µM, respectively. Further, the Control in the test on GC3/Cl [4] worked out at 1121%; in the test with KB [1], 196%; in the test with KB [2], 1071%.

For `O=C(CCl)N1c2ccccc2Oc2ccccc21`, the Control in the test with KB [6] is recorded as 236%; with KB [7], 138%.

As to `O=C(N1c2ccccc2Oc2ccccc21)C(F)(F)F`, the Control was determined as 230% in the test with GC3/Cl [8], 415% in the test with KB [1] and 827% with KB [2].

Take `OCCN1CCN(CCCCN2c3ccccc3Oc3ccccc32)CC1`: the half-maximal inhibitory concentration (IC50) (commonly the point on the concentration scale where inhibition reaches its midpoint) was 7 µM with GC3/Cl [3] and under 7 µM in the test with KB [5]. The Control was found to be 1340% in the test with GC3/Cl [4], 91% in the test with KB [1] and 188% in the test on KB [2].

As to `CCN(CC)CCCN1c2ccccc2Oc2ccccc21`, the results for the IC50 with GC3/Cl [3] and in the test with KB [5] were 10 µM and 15 µM, respectively. The values for the Control with GC3/Cl [4], with KB [1] and in the test on KB [2] were 1025%, 546% and 2123%, respectively.

For the molecule `O=C(CN1CCN(CCO)CC1)N1c2ccccc2Oc2ccccc21`, the Control is on record as 280% with KB [1] and 776% in the test with KB [2].

Consider `OCCN(CCO)CCCCN1c2ccccc2Oc2ccccc21`, for which the half-maximal inhibitory concentration (IC50) with GC3/Cl [3] is 16 µM; in the test on KB [5] it was under 10 µM. The Control in the test on GC3/Cl [4] was found to be 1165%; in the test with KB [1] it was 92%; with KB [2], 403%.

Consider `CCN(CC)CC(=O)N1c2ccccc2Oc2ccccc21`, for which the Control in the test on GC3/Cl [8] is given as 160%; with KB [1] it was 184%; in the test on KB [2] it was 953%.

Regarding `ClCCCCN1c2ccccc2Oc2ccccc21`, the Control turned out to be 361% in the test on GC3/Cl [4], 398% in the test on KB [1] and 792% in the test on KB [2].

For `O=C(CN1CCCC1)N1c2ccccc2Oc2ccccc21`, the Control with KB [1] was 188%; in the test with KB [2], 776%.

With `OCCN(CCO)CCCN1c2ccccc2Oc2ccccc21`, the concentration for an effect of 10% (IC10) with GC3/Cl [9] and in the test on KB [14] was 25 µM each time. The IC50 in the test with GC3/Cl [3] worked out at 37 µM; in the test with GC3/Cl [10], 0.0048 µM; with GC3/Cl [11], 0.002 µM; with KB [5], 38 µM; in the test with KB [12], 0.0059 µM; in the test on KB [13], 0.0027 µM. For the same molecule, the Control was found to be 1070% with GC3/Cl [4], 473% with KB [1] and 1666% in the test on KB [2].

Turning to `c1ccc2c(c1)Oc1ccccc1N2CCCCN1CCCC1`, the half-inhibitory concentration (IC50) was 7 µM with GC3/Cl [3] and under 7 µM in the test with KB [5]. Moreover, the Control in the test on GC3/Cl [4] is given as 1315%; with KB [1], 198%; in the test with KB [2], 477%.

As for `c1ccc2c(c1)Oc1ccccc1N2CCCCN1CCOCC1`, the IC10 (in general, the concentration at which the effect reaches the 10% level) in the test on GC3/Cl [9] is 10 µM; with KB [14], 6 µM. Also, the IC50 with GC3/Cl [3] came to 17 µM; in the test on GC3/Cl [10] it was 0.0024 µM; with GC3/Cl [11], 0.002 µM; in the test on KB [5], 18 µM; with KB [12], 0.0045 µM; in the test on KB [13], 0.002 µM. Also, the Control was found to be 1175% in the test on GC3/Cl [4], 702% with KB [1] and 2684% in the test with KB [2].

On to `O=C(CN1CCCCC1)N1c2ccccc2Oc2ccccc21`, for which the concentration for an effect of 10% (IC10) in the test on GC3/Cl [9] and with KB [14] was 40 µM throughout. The 50% inhibitory concentration (IC50) in the test on GC3/Cl [3] turned out to be 88 µM; in the test with GC3/Cl [10], 0.0029 µM; in the test on GC3/Cl [11], 0.0022 µM; with KB [5], 73 µM; in the test with KB [12], 0.006 µM; in the test with KB [13] it was 0.0023 µM. In addition, the Control is 326% with KB [1] and 2023% in the test on KB [2].

On to `c1ccc2c(c1)Oc1ccccc1N2CCCN1CCOCC1`, for which the concentration for an effect of 10% (IC10) with GC3/Cl [9] and in the test with KB [14] was 25 µM in each case. Besides, the 50% inhibitory concentration (IC50) came out at 40 µM in the test on GC3/Cl [3]; 0.0021 µM with GC3/Cl [10]; 0.002 µM with GC3/Cl [11]; 73 µM with KB [5]; 0.0019 µM in the test with KB [12]; 0.0016 µM in the test with KB [13]. Besides, the Control with GC3/Cl [4] is on record as 960%; in the test on KB [1], 742%; in the test on KB [2], 1717%.

For the molecule `COc1ccc(CCN(C)CCCC(C#N)(c2ccc(OC)c(OC)c2)C(C)C)cc1OC` (stereo not given), the Control in the test with KB [2] came out at 1124%.

With `OCCN1CCN(CCCN2c3ccccc3Oc3ccccc32)CC1`, the Control with GC3/Cl [4] worked out at 879%; in the test on KB [1] it was 343%; with KB [2] it was 824%.

`CCN(CC)CCCCN1c2ccccc2Oc2ccccc21`: the values for the Control in the test on GC3/Cl [4], in the test on KB [1] and with KB [2] were 737%, 211% and 697%, respectively.

For the molecule `ClCCCN1c2ccccc2Oc2ccccc21`, the IC10 came to 50 µM with GC3/Cl [9] and 20 µM with KB [14]. The IC50 in the test with GC3/Cl [3] worked out at 83 µM; with GC3/Cl [10], 0.002 µM; with GC3/Cl [11], 0.0017 µM; with KB [5] it was 57 µM; with KB [12] it was 0.0118 µM; with KB [13], 0.0053 µM. The results for the Control with GC3/Cl [4], in the test with KB [1] and in the test with KB [2] were 570%, 454% and 342%, respectively.

With `c1ccc2c(c1)Oc1ccccc1N2CCCN1CCCC1`, the Control in the test on GC3/Cl [4] was determined as 757%; in the test on GC3/Cl [8] it was 250%; with KB [1] it was 408%; in the test on KB [2], 969%.

For `c1ccc2c(c1)Oc1ccccc1N2CCCN1CCCCC1`, the Control is on record as 633% with GC3/Cl [4], 435% in the test with KB [1] and 1227% in the test with KB [2].
